The record followed here is ChEMBL document CHEMBL4261487, “Small structural changes of the imidazopyridine diacylglycerol acyltransferase 2 (DGAT2) inhibitors produce an improved safety profile” (Medchemcomm, 2017).

For data set [1], the system named is Canis familiaris. The data set can be described thus: In vivo inhibition of DGAT2 in beagle dog assessed as coverage of in vitro IC50 for dog DGAT2 at 10 mg/kg, po qd administered for 1 month. Details: scale not given: the % may be the effect or the level left. Type of data set: functional, Canis lupus familiaris. The gist of the method:
(§1)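 Beagle dogs, once-daily oral dosing for 14 days or 1 month; systemic exposure with sexes combined; coverage is the average % above dog DGAT2 IC50 at steady state over the 24 h dosing interval.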

Data set [2] deals with Canis familiaris. The data set is described as follows: Unbound Cmax in beagle dog at 10 mg/kg, po qd administered for 1 month. It counts as ADME, organism-based, Canis lupus familiaris. To be noted: in vivo. The gist of the method:
(§2)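 Beagle dogs were dosed orally once daily in a 14-day exploratory study or 1-month toxicity studies. Steady-state systemic exposure over the 24 h dosing interval is reported as the mean of male and female values combined.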

Data set [3] in a line: Ratio of Cmax in telemetered beagle dog at 25 mg/kg administered via oral gavage measured over 24 hrs to IC50 for in vitro inhibition of dog DGAT2. It counts as organism-based, Canis lupus familiaris. To be noted: in vivo. The gist of the method: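 Telemetered Beagle dogs given single oral doses (5, 25 and 50 mg kg–1), with systolic and diastolic blood pressure and heart rate monitored after dosing. Cmax is related to the dog DGAT2 enzymatic IC50, which is the geometric mean of at least three replicates.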

Data set [4] deals with Canis familiaris. The data set is described as follows: Unbound Cmax in telemetered beagle dog at 25 mg/kg administered via oral gavage measured over 24 hrs. Type of data set: ADME, organism-based, Canis lupus familiaris. As to conditions: in vivo. The gist of the method:
(§3)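 Telemetered Beagle dogs given oral doses, with blood pressure and heart rate monitored after dosing alongside plasma exposure.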

Data set [5] can be described thus: Apparent intrinsic clearance in human hepatocytes assessed per million cells. Type of data set: ADME, cell-based, Hepatocyte.
In another data set the target is CYP3A4 (Homo sapiens, UniProt P08684). The data set can be described thus: Drug metabolism in human liver microsomes assessed as CYP3A4-mediated oxidative metabolism by measuring clearance rate. It counts as ADME. As to conditions: liver microsomes, read-out: CLH. A general note: Liver microsomes are a subcellular fraction often used to study metabolism.
CYP3A4, sequence (P08684 whole entry): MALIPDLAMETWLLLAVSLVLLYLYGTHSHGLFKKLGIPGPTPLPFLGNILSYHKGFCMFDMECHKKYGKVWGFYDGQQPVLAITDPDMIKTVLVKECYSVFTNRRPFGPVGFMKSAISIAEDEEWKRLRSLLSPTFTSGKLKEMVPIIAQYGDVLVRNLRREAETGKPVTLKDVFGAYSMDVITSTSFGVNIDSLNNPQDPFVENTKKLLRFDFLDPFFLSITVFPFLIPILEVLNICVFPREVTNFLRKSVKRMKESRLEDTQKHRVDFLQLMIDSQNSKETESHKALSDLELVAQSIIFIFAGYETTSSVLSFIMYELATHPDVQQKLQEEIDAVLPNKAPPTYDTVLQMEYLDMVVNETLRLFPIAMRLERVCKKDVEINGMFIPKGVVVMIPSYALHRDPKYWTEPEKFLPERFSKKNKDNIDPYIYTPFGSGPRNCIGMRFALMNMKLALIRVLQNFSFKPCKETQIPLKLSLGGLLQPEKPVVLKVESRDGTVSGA
In data set [6] the test system is Canis familiaris. The data set is described as follows: Toxicity in beagle dog at 3 to 30 mg/kg, po qd administered for 1 month. It counts as organism-based, Canis lupus familiaris. As to conditions: in vivo.
Data set [7] in a line: Ratio of Cmax in beagle dog at 10 mg/kg, po qd administered for 1 month to IC50 for in vitro inhibition of dog DGAT2. As to conditions: in vivo. It counts as organism-based, Canis lupus familiaris. The gist of the method:
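One-month toxicity study in Beagle dogs with N = 2/sex/dose. Plasma exposure at each dose level was referenced to the dog DGAT2 enzymatic IC50, reported as the geometric mean of at least three replicates.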

The nature of data set [8]: Volume of distribution at steady state in beagle dog at 1 mg/kg, iv. Type of data set: ADME, organism-based, Canis lupus familiaris. To be noted: in vivo, read-out: Vdss. The gist of the method:
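Male Beagle dogs, single iv dose, crystalline form of compound; value is the mean of two experiments.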

The test system of data set [9] is Canis familiaris. The data set is described as follows: Unbound AUC in beagle dog at 10 mg/kg, po qd administered for 1 month. It counts as ADME, organism-based, Canis lupus familiaris. As to conditions: in vivo. The procedure, abridged: as §2
The next data set concerns the target Cytochrome P450 3A4 (Homo sapiens, UniProt P08684). The data set is described as follows: Drug metabolism in human liver microsomes assessed as fraction of CYP3A4-mediated oxidative metabolism preincubated for 5 mins followed by addition of NADPH regenerating system and measured after 2.5 to 60 mins. Type of data set: ADME. The gist of the method:
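Fractions of metabolism attributed to CYP oxidation and UGT glucuronidation were derived from human liver microsomal incubations. For the glucuronidation arm, microsomes were supplemented with the UGT cofactor UDP-glucuronic acid.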

A further data set deals with UGT. The data set can be described thus: Drug metabolism in human liver microsomes assessed as UGT-mediated glucuronidation by measuring clearance rate. As to conditions: liver microsomes, read-out: CLH. It counts as ADME.
Data set [10] can be described thus: Oral bioavailability in beagle dog at 5 mg/kg. Type of data set: ADME, organism-based, Canis lupus familiaris. As to conditions: in vivo.
For data set [11], the system named is Canis familiaris. The data set can be described thus: Unbound Cmax in beagle dog at 30 mg/kg, po qd administered for 1 month. It counts as ADME, organism-based, Canis lupus familiaris. To be noted: in vivo. The procedure, abridged:
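One-month dog toxicity study with once-daily oral dosing. Toxicity groups were 2/sex/dose, and unbound peak exposure was taken from toxicokinetic sampling.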

Data set [12] concerns Canis familiaris. The data set can be described thus: Toxicity in po dosed telemetered beagle dog assessed as increase in heart rate measured over 24 hrs. Type of data set: organism-based, Canis lupus familiaris. To be noted: in vivo.
Data set [13] concerns Canis familiaris. The data set is described as follows: Toxicity in beagle dog assessed as body weight gain at 150 mg/kg, po qd administered for 10 days. To be noted: in vivo, 240 h. Type of data set: organism-based, Canis lupus familiaris.
Data set [14] deals with Canis familiaris. The data set can be described thus: Toxicity in telemetered beagle dog assessed as multiple bouts of emesis at 75 mg/kg administered via oral gavage measured within 4 hrs of dosing. As to conditions: in vivo. Type of data set: organism-based, Canis lupus familiaris.
The subject of data set [15] is Canis familiaris. The data set is described as follows: Toxicity in telemetered beagle dog assessed as change in blood pressure at 5 mg/kg administered via oral gavage measured over 24 hrs. It counts as organism-based, Canis lupus familiaris. As to conditions: in vivo.
Data set [16] relates to Canis familiaris. The data set is described as follows: Unbound AUC in beagle dog at 75 mg/kg, po qd administered for 14 days. To be noted: in vivo, 336 h. Type of data set: ADME, organism-based, Canis lupus familiaris. The procedure, abridged: as §2
For data set [17], the system named is Rattus norvegicus. The data set can be described thus: Unbound AUC in Wistar Han IGS rat at 100 mg/kg, po qd administered for 14 days. Type of data set: ADME, organism-based. As to conditions: in vivo, 336 h. The procedure, abridged: (§4)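 Wistar Han rats were dosed orally once daily for 14 days (exploratory, 5/sex/dose) or 1 month (toxicity, 10/sex/dose). Toxicokinetic satellite animals (3–4/sex/dose) were used, and steady-state systemic exposure is given as the mean of male and female values combined.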

The test system of data set [18] is Canis familiaris. The data set is described as follows: Toxicity in telemetered beagle dog assessed as increase in heart rate at 10 mg/kg administered via oral gavage measured over 24 hrs. It counts as organism-based, Canis lupus familiaris. To be noted: in vivo.
Data set [19] concerns Rattus norvegicus. The data set is described as follows: In vivo inhibition of DGAT2 in Wistar Han IGS rat assessed as coverage of in vitro IC50 for rat DGAT2 at 300 mg/kg, po qd administered for 1 month. Type of data set: functional. Details: scale not given: the % may be the effect or the level left. The procedure, abridged:
(§5)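 Wistar Han rats, once-daily oral dosing for 14 days (exploratory, 5/sex/dose) or 1 month (10/sex/dose); toxicokinetics in 3–4/sex/dose with sexes combined; coverage is the average % above rat DGAT2 IC50 at steady state over the 24 h dosing interval.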

Data set [20] concerns Rattus norvegicus. The data set can be described thus: Unbound Cmax in Wistar Han IGS rat at 300 mg/kg, po qd administered for 1 month. It counts as ADME, organism-based. As to conditions: in vivo. The procedure, abridged:
as §4

The test system of data set [21] is Canis familiaris. The data set can be described thus: Unbound Cmax in telemetered beagle dog at 75 mg/kg administered via oral gavage measured over 24 hrs. Type of data set: ADME, organism-based, Canis lupus familiaris. As to conditions: in vivo. The procedure, abridged:
as §3

Data set [22] relates to Rattus norvegicus. The data set is described as follows: Unbound Cmax in Wistar Han IGS rat at 60 mg/kg, po qd administered for 1 month. As to conditions: in vivo. It counts as ADME, organism-based. The procedure, abridged: as §4
In data set [23] the test system is Canis familiaris. The data set is described as follows: Toxicity in beagle dog assessed as body weight gain at 100 mg/kg, po qd administered starting on day 11 post 150 mg/kg dosing period and continuing for 20 days. Type of data set: organism-based, Canis lupus familiaris. To be noted: in vivo, 480 h.
The test system of data set [24] is Canis familiaris. The data set is described as follows: Unbound Cmax in beagle dog […] at 300 mg/kg, po qd administered for 14 days. Type of data set: ADME, organism-based, Canis lupus familiaris. As to conditions: in vivo, 336 h. The procedure, abridged: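 Exploratory 14-day dog toxicity study with daily oral dosing. Toxicokinetic exposure is reported as the mean with male and female systemic values combined.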

Data set [25] concerns Rattus norvegicus. The data set can be described thus: Unbound Cmax in Wistar Han IGS rat at 500 mg/kg, po qd administered for 14 days. To be noted: in vivo, 336 h. Type of data set: ADME, organism-based. The gist of the method: as §4
In data set [26] the test system is Canis familiaris. The data set is described as follows: In vivo inhibition of DGAT2 in beagle dog assessed as coverage of in vitro IC50 for dog DGAT2 at 75 mg/kg, po qd administered for 14 days. Type of data set: functional, Canis lupus familiaris. Details: scale not given: the % may be the effect or the level left. The gist of the method:
as §1

The subject of data set [27] is Rattus norvegicus. The data set can be described thus: Unbound AUC in Wistar Han IGS rat at 500 mg/kg, po qd administered for 14 days. Type of data set: ADME, organism-based. To be noted: in vivo, 336 h. The gist of the method:
as §4

The test system of data set [28] is Canis familiaris. The data set can be described thus: Toxicity in telemetered beagle dog assessed as increase in systolic blood pressure at 20 mg/kg, iv administered as single bolus dose over 2 mins. Type of data set: organism-based, Canis lupus familiaris. To be noted: in vivo.
Data set [29] has as its system Canis familiaris. The data set can be described thus: Toxicity in telemetered beagle dog assessed as increase in heart rate at 75 mg/kg administered via oral gavage measured over 24 hrs. It counts as organism-based, Canis lupus familiaris. To be noted: in vivo.
In data set [30] the test system is Canis familiaris. The data set can be described thus: Toxicity in beagle dog assessed as decrease in food consumption at 150 mg/kg, po qd administered for 10 days. Type of data set: organism-based, Canis lupus familiaris. To be noted: in vivo, 240 h.
In data set [31] the test system is Rattus norvegicus. The data set is described as follows: In vivo inhibition of DGAT2 in Wistar Han IGS rat assessed as coverage of in vitro IC50 for rat DGAT2 at 10 mg/kg, po qd administered for 14 days. It counts as functional. Details: scale not given: the % may be the effect or the level left. The procedure, abridged: as §5

Cytochrome P450 3A4, sequence (P08684 whole entry): as above

By bioavailability is commonly meant the share of a dose that reaches the circulation, judged against a reference dose that is usually intravenous. For the molecule `C[C@@H](c1nc2ccc(N3CCC[C@@H](C(=O)N4CCCC4)C3)nc2[nH]1)n1cc(Cl)cn1`, the Activity with Canis familiaris [1] is 86%; in the data set on Canis familiaris [6], “Non-Toxic”. In addition, the fCmax in the data set with Canis familiaris [2] came out at 1270 nM; with Canis familiaris [4], 2.14 µM; in the data set with Canis familiaris [11], 3.76 µM. Moreover, the Ratio turned out to be 52 in [3], 31 in data set [7] and 0.61 on Cytochrome P450 3A4. For the same molecule, the “CLH(app)” value in data set [5] worked out at 16.1 µL/min. Further, the microsomal CLint at CYP3A4 turned out to be 27.5 µL/min/mg; in the data set with UGT, 10.8 µL/min/mg. Besides, in [8], the Vd was 0.54 L/kg. In addition, the fAUC in the data set with Canis familiaris [9] amounted to 2680 ng·h/mL. The molecule further had a bioavailability in data set [10] of 75%.

For the molecule `CS(=O)(=O)O.O=C([C@@H]1CCCN(c2ccc3nc(C4(n5cc(Cl)cn5)CC4)[nH]c3n2)C1)N1CCCC1`, the Activity entry with Canis familiaris [12] is “Dose-dependent effect”; in the data set with Canis familiaris [13], “Toxic”; with Canis familiaris [1], 97%; in the data set with Canis familiaris [14], “Toxic”; in the data set with Canis familiaris [15], “Non-Toxic”; in the data set on Canis familiaris [18], 4 to 10 bpm. In addition, the Activity in the data set with Rattus norvegicus [19] is over 99%; with Canis familiaris [23], “Non-Toxic”; in the data set on Canis familiaris [26], 99%; in the data set with Canis familiaris [28], “Non-Toxic”; in the data set with Canis familiaris [29], 8 to 30 bpm; in the data set with Canis familiaris [30], “Toxic”. The Activity in the data set with Rattus norvegicus [31] worked out at 75%. Moreover, the fCmax in the data set on Canis familiaris [2] came to 2030 nM; with Canis familiaris [4] it was 4.06 µM; in the data set with Rattus norvegicus [20], 13.9 µM; with Canis familiaris [21], 7.51 µM; with Rattus norvegicus [22] it was 5.47 µM; in the data set with Canis familiaris [24] it was 15.3 µM. The fCmax in the data set with Rattus norvegicus [25] turned out to be 18.8 µM. For the same molecule, the fAUC in the data set on Canis familiaris [16] was found to be 24800 ng·h/mL; in the data set on Rattus norvegicus [17], 25600 ng·h/mL; in the data set on Rattus norvegicus [27] it was 88300 ng·h/mL; with Canis familiaris [9], 5280 ng·h/mL. Further, the microsomal CLint at CYP3A4 was 23.7 µL/min/mg; with UGT, under 1.9 µL/min/mg.
